Converted amounts (≈) assume the structure as drawn.
Tests used:
Rattus norvegicus = test: Anti-inflammatory activity in rat assessed as inhibition of carrageenan-induced hind paw edema at 10 mg/kg, po pretreated for 1 hr followed by carrageenan challenge measured after 3 hrs by plethysmometer relative to control; assay type: functional
How it was run: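 Albino rats; carrageenan-induced paw edema test after Winter et al., with diclofenac sodium as reference standard. Percentage reduction in inflammation recorded 3 h after carrageenan, relative to carrageenan-only animals.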

SR = test: Growth inhibition of human SR cells after 48 hrs by SRB assay; assay type: functional
CCRF-CEM = test: cells; settings: Homo sapiens, 48 h
[1] = Antioxidant activity assessed as DPPH free radical scavenging activity at 100 ppm after 30 mins in dark by spectrophotometric method relative to control; assay type: functional
How it was run: (§1)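 DPPH (1,1-diphenyl-2-picrylhydrazyl) radical scavenging assay. The change in absorbance was read at 517 nm on a spectrophotometer. Activity is given as percent inhibition of the DPPH radical, calculated as (absorbance of control − absorbance of sample)/absorbance of control × 100.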

[2] = Antioxidant activity assessed as cupric ion reducing activity by measuring increase in absorbance at 100 ppm by CUPRAC assay; assay type: functional
How it was run: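 CUPRAC assay. Sample solution was mixed with distilled water, at a pH close to 7. Reduction of Cu(II) to Cu(I) was followed as the increase in absorbance at 450 nm of the reaction mixture.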

[3] = Antioxidant activity assessed as DPPH free radical scavenging activity at 12.5 ppm after 30 mins in dark by spectrophotometric method relative to control; assay type: functional; how it was run: as §1
Mus musculus [4] = test: Anticonvulsant activity in ip dosed maximal electroshock induced seizure mouse model assessed as suppression of hind limb tonic extension measured at 0.5 hrs post dose; assay type: functional; settings: read-out: MED
How it was run: (§2)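 Albino mice given the compound ip, suspended in 0.5% methyl cellulose–water, at 30, 100 and 300 mg/kg. Maximal electroshock by corneal electrodes: 50 mA, 60 Hz, 0.2 s. Abolition of hind limb tonic extension scored as protection. Value is the minimum dose active in half or more of the mice.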

Mus musculus [5] = test: Anticonvulsant activity in ip dosed maximal electroshock induced seizure mouse model assessed as suppression of hind limb tonic extension measured at 4 hrs post dose; assay type: functional; settings: read-out: MED; how it was run: as §2
[6] = molecular target: T1, Alpha-1A adrenergic receptor (Homo sapiens, UniProt P35348); test: Displacement of [125I]L-762,459 from recombinant human alpha1a adrenergic receptor expressed in mammalian cells measured after 1 hr; assay type: cell-based
T1 sequence (P35348 whole entry): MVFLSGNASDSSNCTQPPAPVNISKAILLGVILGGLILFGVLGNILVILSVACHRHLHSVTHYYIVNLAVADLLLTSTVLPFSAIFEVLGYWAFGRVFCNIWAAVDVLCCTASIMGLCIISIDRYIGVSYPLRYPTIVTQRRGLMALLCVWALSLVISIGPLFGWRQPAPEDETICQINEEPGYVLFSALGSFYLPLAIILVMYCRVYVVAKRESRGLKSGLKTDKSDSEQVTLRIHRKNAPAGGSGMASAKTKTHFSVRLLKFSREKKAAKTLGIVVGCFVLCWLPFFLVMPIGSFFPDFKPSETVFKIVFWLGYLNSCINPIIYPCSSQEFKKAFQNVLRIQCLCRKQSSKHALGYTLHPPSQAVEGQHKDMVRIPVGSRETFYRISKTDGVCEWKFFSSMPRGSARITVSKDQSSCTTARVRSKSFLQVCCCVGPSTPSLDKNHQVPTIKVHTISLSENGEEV

Pseudomonas aeruginosa = test: Antibacterial activity against Pseudomonas aeruginosa MTCC 2581 by spectrophotometric method; assay type: functional
How it was run: (§3)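 Serial broth dilution, 200 to 15.625 μg/mL, in nutrient broth, sonicated 10 min. Inoculum gave a starting density of 10^3–10^4 CFU/mL. Flasks were shaken at 200 rpm and 37 °C, and growth followed by the rise in absorbance at 600 nm. MIC is the lowest concentration inhibiting the organism. Controls: compound without inoculum, and inoculum without compound.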

Staphylococcus aureus = test: Antibacterial activity against Staphylococcus aureus MTCC 3160 by spectrophotometric method; assay type: functional; how it was run: as §3
Klebsiella pneumoniae = test: Antibacterial activity against Klebsiella pneumoniae MTCC 7028 by spectrophotometric method; assay type: functional; how it was run: as §3
Escherichia coli = test: Antibacterial activity against Escherichia coli MTCC 443 by spectrophotometric method; assay type: functional; how it was run: as §3

In the case of `COc1ccc(C2NC(S)=NC(c3ccc(Cl)cc3)=C2CC(=O)O)cc1` (stereo not drawn), the inhibition in vivo at 10 mg/kg (Rattus norvegicus) is reported as 35%.
`O=C(O)CC1=C(c2ccccc2)N=C(S)NC1c1cccs1` (stereo not drawn) showed an inhibition in vivo at 10 mg/kg (Rattus norvegicus) of 21%.
With `O=c1/c(=C/c2ccc([N+](=O)[O-])o2)sc2n1C(c1ccc3c(c1)OCO3)C=C(c1cc(F)c(Cl)cc1Cl)N=2` (stereo not drawn) the GI50 (SR) was 3.34 µM and the GI50 (CCRF-CEM) was 3.24 µM.
Work on `O=c1c(O)c(-c2ccc(O)c(O)c2)oc2cc(O)cc(O)c12` yielded an Activity [1] of 82.3%, an absorbance [2] of 1.2 and an Activity [3] of 55.3%.
Work on `O=C(O)CC1=C(c2ccc(Cl)cc2)N=C(S)NC1c1ccccc1` (stereo not drawn) yielded an inhibition in vivo at 10 mg/kg (Rattus norvegicus) of 20%.
In the case of `O=[N+]([O-])c1cccc(C2C=C(n3cc(-c4ccccc4)nc3-c3ccccc3)N=C(S)N2)c1` (stereo not drawn), the minimal effective dose (Mus musculus [4]) is reported as 30 mg/kg and the minimal effective dose (Mus musculus [5]) is reported as 300 mg/kg.
Molecule `O=C1NC(=O)C(c2ccccc2)(c2ccccc2)N1` [PHENYTOIN] has a minimal effective dose (Mus musculus [4]) of 30 mg/kg and a minimal effective dose (Mus musculus [5]) of 30 mg/kg.
`SC1=NC(n2nc(-c3ccccc3)nc2-c2ccccc2)=CC(c2ccc(Cl)cc2)N1` (stereo not drawn) gave a minimal effective dose (Mus musculus [4]) of 30 mg/kg and a minimal effective dose (Mus musculus [5]) of 300 mg/kg.
For `CC1=C(C(=O)NCCCN2CCC(c3ccc(F)c(F)c3)CC2)[C@@H](c2ccc(F)c(F)c2)NC(=O)N1C`, the Ki [6] was 0.00018 to 0.00039 µM.
`CCCCC1NC(=O)NC(C)=C1C(=O)CC` (stereo not drawn) gave an MIC (Pseudomonas aeruginosa; read-out: MIC) of 250 µg/mL (≈ 1110 µM) and an MIC (Staphylococcus aureus) of 250 µg/mL (≈ 1110 µM).
Molecule `Cc1ccc(C2=C(CC(=O)O)C(c3ccc(Cl)cc3)NC(S)=N2)cc1` (stereo not drawn) has an inhibition in vivo at 10 mg/kg (Rattus norvegicus) of 22%.
`O=C(O)c1cc(O)c(O)c(O)c1` gave an Activity [1] of 92.4%, an absorbance [2] of 1.4 and an Activity [3] of 62.4%.
For `COc1ccc(C2C=C(n3cc(-c4ccccc4)nc3-c3ccccc3)N=C(S)N2)cc1` (stereo not drawn), the minimal effective dose (Mus musculus [4]) was 100 mg/kg and the minimal effective dose (Mus musculus [5]) was 300 mg/kg.
Molecule `O=C(O)CC1=C(c2ccccc2)N=C(S)NC1c1ccccc1` (stereo not drawn) has an inhibition in vivo at 10 mg/kg (Rattus norvegicus) of 17%.
For `Cc1ccc(C2=C(CC(=O)O)C(c3cccs3)NC(S)=N2)cc1` (stereo not drawn), the inhibition in vivo at 10 mg/kg (Rattus norvegicus) was 10%.
`Oc1ccc(C2C=C(n3nc(-c4ccccc4)nc3-c3ccccc3)N=C(S)N2)cc1` (stereo not drawn) gave a minimal effective dose (Mus musculus [4]) of 30 mg/kg and a minimal effective dose (Mus musculus [5]) of 300 mg/kg.
In the case of `CCC(=O)C1=C(C)NC(=O)NC1c1ccc([N+](=O)[O-])cc1` (stereo not drawn), the MIC (Pseudomonas aeruginosa) is reported as 15.6 to 31.2 µg/mL (≈ 53.9 to 108 µM) and the MIC (Staphylococcus aureus) is reported as 62.5 to 125 µg/mL (≈ 216 to 432 µM).
Molecule `Cc1ccc(C2=C(CC(=O)O)C(c3ccccc3)NC(S)=N2)cc1` (stereo not drawn) has an inhibition in vivo at 10 mg/kg (Rattus norvegicus) of 28%.
In the case of `CCC(=O)C1=C(C)NC(=O)NC1c1cccc(OC)c1` (stereo not drawn), the MIC (Pseudomonas aeruginosa; read-out: MIC) is reported as 250 µg/mL (≈ 911 µM) and the MIC (Staphylococcus aureus) is reported as 250 µg/mL (≈ 911 µM).
Work on `CCC(=O)C1=C(C)NC(=O)NC1c1cc(Cl)cc(Cl)c1` (stereo not drawn) yielded an MIC (Klebsiella pneumoniae) of 31.2 to 62.5 µg/mL (≈ 99.8 to 200 µM), an MIC (Pseudomonas aeruginosa) of 15.6 to 31.2 µg/mL (≈ 49.8 to 99.6 µM) and an MIC (Escherichia coli) of 15.6 to 31.2 µg/mL (≈ 49.8 to 99.6 µM). The Activity [3] was 17.3%.
For `CC(=O)C1=C(C)NC(=O)NC1c1ccc([N+](=O)[O-])cc1` (stereo not drawn), the MIC (Klebsiella pneumoniae) was 31.2 to 62.5 µg/mL (≈ 114 to 227 µM).
`COc1ccc(C2NC(=S)NC(c3ccc(C)cc3)=C2CC(=O)O)cc1` (stereo not drawn) showed an inhibition in vivo at 10 mg/kg (Rattus norvegicus) of 33%.

— ChEMBL document CHEMBL4024708, “Recent synthetic and medicinal perspectives of dihydropyrimidinones: A review” (Eur J Med Chem, 2017)
